Legend:
Assay type in all cases: cell-based
Raji [1] = assay: Antitumor-promoting activity assessed as TPA-induced EBV-early antigen activation in human Raji cells at 16 nmol after 48 hrs relative to TPA; settings: human gammaherpesvirus 4
Raji [2] = assay: Antitumor-promoting activity assessed as TPA-induced EBV-early antigen activation in human Raji cells at 3.2 nmol after 48 hrs relative to TPA; settings: human gammaherpesvirus 4
Raji [3] = assay: Antitumor-promoting activity assessed as TPA-induced EBV-early antigen activation in human Raji cells at 0.32 nmol after 48 hrs relative to TPA; settings: human gammaherpesvirus 4
[4] = Cytotoxicity against human Raji cells assessed as cell viability at 32 nmol by trypan blue staining; settings: read-out: Activity
[5] = Cytotoxicity against human Raji cells assessed as cell viability at 16 nmol by trypan blue staining; settings: read-out: Activity
[6] = Cytotoxicity against human Raji cells assessed as cell viability at 3.2 nmol by trypan blue staining; settings: read-out: Activity
[7] = Cytotoxicity against human Raji cells assessed as cell viability at 0.32 nmol by trypan blue staining; settings: read-out: Activity
Raji [8] = assay: Antitumor-promoting activity assessed as TPA-induced EBV-early antigen activation in human Raji cells at 32 nmol after 48 hrs relative to TPA; settings: human gammaherpesvirus 4
Procedure, shortened: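 Raji cells (EBV genome-carrying lymphoblastoid, nonproducer) in RPMI 1640 with 10% FBS, 1×10⁶/mL, given 4 mM n-butyric acid plus 32 pmol TPA (20 ng/mL) and test compound; 37 °C, CO₂, 48 h. EA-positive cells scored by indirect immunofluorescence using NPC patient sera, ≥500 cells counted, three repeats. Expressed as % of butyric acid+TPA control (100%), mean ± S.D.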

Compound | Activity (Raji [1]) [%] | Activity (Raji [2]) [%] | Activity (Raji [3]) [%] | viability at 32 nmol [4] [%] | viability at 16 nmol [5] [%] | viability at 3.2 nmol [6] [%] | viability at 0.32 nmol [7] [%] | Activity (Raji [8]) [%]
O=C1C[C@@H](c2ccc(O)c(O)c2)Oc2c1c(O)cc(O)c2[C@H]1C(=O)c2c(O)cc(O)cc2O[C@@H]1c1ccc(O)cc1 | 42.5 | 71.3 | 90.6 | 70 | > 80 | > 80 | > 80 | 
O=C1c2c(O)cc(O)cc2O[C@H](c2ccc(O)cc2)[C@H]1c1c(O)cc(O)c2c1O[C@H](c1ccc(O)c(O)c1)[C@@H](O)C2=O | 63.9 | 90.3 | 100 | 70 | > 80 | > 80 | > 80 | 28.7
O=C1C[C@@H](c2ccc(O)cc2)Oc2c1c(O)cc(O)c2[C@H]1C(=O)c2c(O)cc(O)cc2O[C@@H]1c1ccc(O)cc1 | 48.2 | 82.9 | 100 | 70 | > 80 | > 80 | > 80 | 19.4
O=C1c2c(O)cc(O)cc2O[C@H](c2ccc(O)cc2)[C@H]1c1c(O)cc(O)c2c1O[C@H](c1ccc(O)cc1)[C@@H](O)C2=O | 61 | 88.2 | 95.7 | 70 | > 80 | > 80 | > 80 | 25.3
O=C1c2c(O)cc(O)cc2O[C@@H](c2ccc(O)cc2)[C@@H]1c1c(O)cc(O)c2c(=O)c(O)c(-c3ccc(O)cc3)oc12 [GARCINIANIN] | 31.4 | 69.2 | 89.4 | 70 | > 80 | > 80 | > 80 | 
O=C1c2c(O)cc(O)cc2O[C@@H](c2ccc(O)cc2)[C@@H]1c1c(O)cc(O)c2c(=O)c(O)c(-c3ccc(O)c(O)c3)oc12 [PANCIBIFLAVONOL] | 50.2 | 75 | 94.4 | 70 | > 80 | > 80 | > 80 | 22.1
O=C1c2c(O)cc(O)cc2O[C@H](c2ccc(O)cc2)[C@H]1c1c(O)cc(O)c2c(=O)cc(-c3ccc(O)c(O)c3)oc12 [MORELLOFLAVONE] | 40.1 | 72.6 | 91.2 | 70 | > 80 | > 80 | > 80 | 
